Assay results published in ChEMBL document CHEMBL1122242, “Phenylenebis(oxy)bis[2,2-dimethylpentanoic acid]s: agents that elevate high-density lipoproteins” (1983).

Tests used:
Assay type in all cases: functional
Rattus norvegicus [1] = species on record: Rattus norvegicus; assay: Hypolipidemic effects(liver weight) in male rats
Summary of the method: (§1)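 Male rats, 10 per group, fed 7 days on chow with 10% fat (5.5% added peanut oil), 1.5% cholesterol and 0.1% cholic acid. Oral gavage on days 4-7 in 4% acacia, usually 50 mg/kg daily. Fasted overnight, killed day 8, atrial blood into EDTA. Plasma cholesterol, TG and HDL cholesterol (after MnCl2/heparin precipitation) by Autoanalyzer. % change vs controls, Student's t test.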

Rattus norvegicus [2] = assay: Hypolipidemic effects (low-density lipoprotein (LDL) cholesterol) in male rats; Compound was screening orally at 50 mg/Kg; summary of the method: as §1
Rattus norvegicus [3] = species on record: Rattus norvegicus; assay: Hypolipidemic effects(plasma cholesterol) in male rats; summary of the method: as §1
Rattus norvegicus [4] = species on record: Rattus norvegicus; assay: Hypolipidemic effects(plasma TG) in male rats; summary of the method: as §1
Rattus norvegicus [5] = assay: Hypolipidemic effects (high-density lipoprotein (HDL) cholesterol) in male rats; Compound was screening orally at 50 mg/Kg; summary of the method: as §1
Rattus norvegicus [6] = assay: Hypolipidemic effects (high-density lipoprotein (HDL) cholesterol) in male rats;Compound was screening orally at 50 mg/Kg; summary of the method: as §1

SMILES | Change (Rattus norvegicus [1]) | Change (Rattus norvegicus [2]) | Change (Rattus norvegicus [3]) | Change (Rattus norvegicus [4]) | Change (Rattus norvegicus [5]) | Change (Rattus norvegicus [6])
Cc1ccccc1-c1cc(OCCCC(C)(C)C(=O)O)ccc1OCCCC(C)(C)C(=O)O | 22% | -52% | 0% | 55% | 628% | –
COC(=O)C(C)(C)CCCOc1ccc(Br)c(OCCCC(C)(C)C(=O)OC)c1 | 5% | -52% | -47% | 0% | 26% | –
CC(C)(CCOc1ccc(Sc2ccc(OCCC(C)(C)C(=O)O)cc2)cc1)C(=O)O | 0% | – | -25% | -32% | – | 46%
COC(=O)C(C)(C)CCCSc1ccc(-c2ccc(SCCCC(C)(C)C(=O)OC)cc2)cc1 | 14% | -39% | 0% | 60% | 245% | –
CC(C)(CCCOc1cc(Cl)c(OCCCC(C)(C)C(=O)O)cc1Cl)C(=O)O | 41% | – | -55% | 35% | – | 384%
COC(=O)C(C)(C)CCCCCOc1ccccc1OCCCCCC(C)(C)C(=O)OC | 11% | -19% | 0% | 140% | 276% | –
Cc1cc(SCCCC(C)(C)C(=O)O)c(C)cc1OCCCC(C)(C)C(=O)O | 14% | -35% | -20% | 0% | 220% | –
COC(=O)C(C)(C)CCCOc1cc(OC)c(OCCCC(C)(C)C(=O)OC)cc1OC | 0% | – | -33% | 0% | – | 39%
CC(C)(CCCOc1ccc(OCCCC(C)(C)C(=O)O)c(Cc2ccccc2)c1)C(=O)O | 14% | -71% | -44% | 0% | 389% | –
CC(C)(CCCOc1ccc([S+]([O-])CCCC(C)(C)C(=O)O)cc1)C(=O)O (stereo not given) | 19% | -31% | -33% | 16% | 289% | –
COC(=O)C(C)(C)CCCOc1ccc(OCCCC(C)(C)C(=O)OC)c(C(C)(C)C)c1 | 11% | -41% | -34% | 0% | 171% | –
COC(=O)c1cc(OCCCC(C)(C)C(=O)OC)cc(OCCCC(C)(C)C(=O)OC)c1 | 0% | 0% | 0% | 0% | 0% | –
COC(=O)C(C)(C)CCCSc1ccc(Cl)c(SCCCC(C)(C)C(=O)OC)c1 | 0% | -52% | -53% | 0% | 56% | –
CCOC(=O)C(C)(C)CCCCCCOc1ccc(OCCCCCCC(C)(C)C(=O)OCC)cc1 | 0% | -29% | -26% | 0% | 0% | –
CC(C)(CCOc1ccc(OCCC(C)(C)C(=O)O)cc1)C(=O)O | 40% | – | -33% | 0% | – | 370%
CC(C)(CCCOc1ccc(OCCCC(C)(C)C(=O)O)c(C(F)(F)F)c1)C(=O)O | 39% | -45% | 0% | 0% | 674% | –
COC(=O)C(C)(C)CCCOc1ccc(OCCCC(C)(C)C(=O)OC)c(Br)c1 | 30% | – | -45% | -39% | – | 728%
CCCCCc1cc(OCCCC(C)(C)C(=O)OC)cc(OCCCC(C)(C)C(=O)OC)c1 | 8% | -67% | -57% | -32% | 47% | –
COC(=O)C(C)(C)CCCOc1ccc(C)c(OCCCC(C)(C)C(=O)OC)c1 | 4% | -64% | -55% | 0% | 38% | –
